The values that follow come from ChEMBL document CHEMBL4308828, “Fragment Based Optimization of Metabotropic Glutamate Receptor 2 (mGluR2) Positive Allosteric Modulators in the Absence of Structural Information” (J Med Chem, 2018).

One data set is filed under the species Homo sapiens. Nature of the data set: Binding affinity to sodium channel site 2 (unknown origin) at 10 uM relative to control.
A short description of data set [1]: Lipophilicity, log D of the compound at pH 7.4. The class given is physicochemical. The settings on record: buffer.
A short description of data set [2]: Plasma concentration in mouse at 30 mg/kg, po. Format: ADME, organism-based. Conditions: in vivo. Summed up:
(§1)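 Mice dosed orally at 30 mg/kg; plasma, brain and unbound plasma concentrations measured.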

For another data set, the target named is Cytochrome P450 2D6 (Homo sapiens, UniProt P10635). The data set is described as follows: Inhibition of CYP2D6 (unknown origin). The class given is ADME.
A short description of data set [3]: Drug uptake in mouse brain at 30 mg/kg, po. The settings on record: in vivo, read-out: Drug uptake. Format: ADME, organism-based. Put shortly: as §1
A further data set deals with Cytochrome P450 3A4 (Homo sapiens, UniProt P08684). The data set is described as follows: Inhibition of CYP3A4 (unknown origin). The class given is ADME.
Data set [4] has as its target T1, Androgen receptor (Homo sapiens) (UniProt P10275).
T1 sequence (whole entry): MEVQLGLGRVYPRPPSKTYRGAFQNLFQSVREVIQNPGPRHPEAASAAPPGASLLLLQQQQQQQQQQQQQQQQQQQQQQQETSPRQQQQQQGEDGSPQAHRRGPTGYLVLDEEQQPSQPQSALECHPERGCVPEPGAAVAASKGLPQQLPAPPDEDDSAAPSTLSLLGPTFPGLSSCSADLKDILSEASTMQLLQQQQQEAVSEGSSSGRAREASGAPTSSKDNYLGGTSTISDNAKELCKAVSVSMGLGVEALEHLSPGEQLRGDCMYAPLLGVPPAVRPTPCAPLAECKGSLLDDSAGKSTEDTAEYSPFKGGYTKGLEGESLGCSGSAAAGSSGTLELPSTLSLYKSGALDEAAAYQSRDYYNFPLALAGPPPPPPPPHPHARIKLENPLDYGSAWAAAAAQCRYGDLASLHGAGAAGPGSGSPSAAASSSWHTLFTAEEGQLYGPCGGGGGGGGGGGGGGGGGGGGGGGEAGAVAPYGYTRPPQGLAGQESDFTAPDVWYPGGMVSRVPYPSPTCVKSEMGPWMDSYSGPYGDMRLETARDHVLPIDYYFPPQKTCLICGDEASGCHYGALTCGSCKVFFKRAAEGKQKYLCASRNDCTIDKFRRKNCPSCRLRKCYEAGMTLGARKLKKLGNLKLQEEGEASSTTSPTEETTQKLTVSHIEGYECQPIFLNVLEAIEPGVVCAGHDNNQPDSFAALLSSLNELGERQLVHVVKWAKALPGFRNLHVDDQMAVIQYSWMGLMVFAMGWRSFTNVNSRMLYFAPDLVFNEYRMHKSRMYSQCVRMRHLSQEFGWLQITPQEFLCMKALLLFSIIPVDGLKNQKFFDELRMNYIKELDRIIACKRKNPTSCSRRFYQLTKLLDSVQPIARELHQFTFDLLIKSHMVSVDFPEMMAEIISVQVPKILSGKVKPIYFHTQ
The data set is described as follows: Binding affinity to AR (unknown origin) at 10 uM relative to control.

The target of a further data set is T2, Cytochrome P450 1A2 (Homo sapiens, UniProt P05177).
T2 sequence (P05177 whole entry): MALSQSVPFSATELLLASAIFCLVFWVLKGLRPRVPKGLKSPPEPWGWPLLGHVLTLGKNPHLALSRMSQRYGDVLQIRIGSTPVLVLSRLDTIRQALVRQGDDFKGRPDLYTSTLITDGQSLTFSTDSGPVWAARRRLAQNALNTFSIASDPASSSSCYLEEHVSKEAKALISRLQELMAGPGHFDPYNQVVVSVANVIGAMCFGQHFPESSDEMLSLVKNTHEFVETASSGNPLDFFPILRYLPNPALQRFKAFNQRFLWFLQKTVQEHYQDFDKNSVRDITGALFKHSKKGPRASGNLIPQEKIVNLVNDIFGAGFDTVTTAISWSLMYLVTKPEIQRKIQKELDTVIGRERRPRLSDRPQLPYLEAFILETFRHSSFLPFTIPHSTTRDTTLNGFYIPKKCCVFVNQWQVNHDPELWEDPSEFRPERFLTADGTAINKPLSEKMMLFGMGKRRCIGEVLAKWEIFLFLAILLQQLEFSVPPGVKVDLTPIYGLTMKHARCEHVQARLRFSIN
The data set is described as follows: Inhibition of CYP1A2 (unknown origin). Format: ADME.

In data set [5] the target is T3, Nuclear receptor subfamily 1 group I member 2 (Homo sapiens, UniProt O75469).
T3 sequence (O75469 whole entry): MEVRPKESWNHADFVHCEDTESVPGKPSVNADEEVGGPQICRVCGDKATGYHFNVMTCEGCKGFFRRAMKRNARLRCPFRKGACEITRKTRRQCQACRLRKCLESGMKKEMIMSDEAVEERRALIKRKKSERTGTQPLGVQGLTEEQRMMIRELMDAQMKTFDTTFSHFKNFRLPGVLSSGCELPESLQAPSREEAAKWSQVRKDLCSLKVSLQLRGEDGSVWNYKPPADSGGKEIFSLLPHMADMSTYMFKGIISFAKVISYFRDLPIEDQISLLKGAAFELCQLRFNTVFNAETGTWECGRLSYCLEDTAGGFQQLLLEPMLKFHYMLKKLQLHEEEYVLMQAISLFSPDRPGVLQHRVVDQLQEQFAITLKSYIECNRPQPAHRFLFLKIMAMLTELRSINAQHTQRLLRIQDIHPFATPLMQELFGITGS
Nature of the data set: Activation of PXR (unknown origin) assessed as CYP induction. Format: ADME.

Data set [6] deals with Metabotropic glutamate receptor 2 (Homo sapiens, UniProt Q14416). Nature of the data set: Positive allosteric modulation of human mGluR2 expressed in human Chem1 cells assessed as increase in glutamate-induced intracellular calcium influx preincubated for 30 mins followed by glutamate addition by calcium-5 dye based fluorometric assay. Format: functional, cell-based. Summed up: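 Chem-1 cells stably expressing human mGlu2, 30000 cells/well, overnight at 37 °C. Loaded with Calcium 5 dye (30 min, 37 °C) in buffer with GPT/pyruvate, washed, then compound or vehicle 30 min at 37 °C. Glutamate at EC5-EC20 added after 20 s baseline; fluorescence 485/525 nm read 40 s. ΔF/F from multiple wells; sigmoid fits give EC50, three independent experiments. Final DMSO 1%.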

Another data set addresses Cytochrome P450 2C9 (Homo sapiens, UniProt P11712). The data set is described as follows: Inhibition of CYP2C9 (unknown origin). The class given is ADME.
Data set [7] in a line: Intrinsic clearance in NMRI mouse liver microsomes at 2.5 uM. The class given is ADME, Microsome. Summed up: (§2)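 Liver microsomes (0.5 mg/mL) of human, Wistar rat or NMRI mouse; compound 2.5 μM initial, incubated for various times. Intrinsic clearance (mL/min·g liver) taken as rate of compound consumption under first-order conditions, Clint = Vmax/KM or V/S when S ≪ KM.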

Data set [8] in a line: Protein binding in rat plasma. The settings on record: read-out: PPB (converted). The class given is ADME, cell-free.
A short description of data set [9]: Kinetic aqueous solubility of the compound in pH 7.4 solution. Format: physicochemical. The settings on record: aqueous pH 7.4 solution, read-out: Kinetic_solubility.
A short description of data set [10]: Protein binding in mouse plasma. The class given is ADME, cell-free. Conditions: read-out: PPB (converted).
A short description of data set [11]: Intrinsic clearance in human liver microsomes at 2.5 uM. Format: ADME, Microsome. Summed up:
as §2

The nature of data set [12]: Unbound plasma concentration in mouse at 30 mg/kg, po. Format: ADME, organism-based. The settings on record: in vivo. Summed up:
as §1

Data set [13] can be described thus: Intrinsic clearance in Wistar rat liver microsomes at 2.5 uM. Format: ADME, Microsome. Put shortly: as §2
For data set [14], the system named is Mus musculus. The data set is described as follows: Antipsychotic activity in ip dosed ddY mouse assessed as inhibition of PCP-induced hyperlocomotion pretreated followed by PCP addition measured after 60 mins by passive infrared sensor method. The class given is functional. Summed up:
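Male ddY mice, 6 weeks old, acclimated 60 min in test cage, dosed i.p., then immediately PCP 2.5 mg/kg s.c.; locomotor activity recorded 60 min by passive infrared sensor system; ED50 reported.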

The test system of data set [15] is Mus musculus. Nature of the data set: Inhibition of DOI-induced head twitches in ip dosed ddY mouse pretreated for 20 mins followed by DOI addition measured after 8 mins. The class given is functional. Summed up: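 Male ddY mice, 6 weeks old, dosed i.p. 20 min before DOI 0.75 mg/kg s.c.; head twitches counted in transparent cylinder from 10 to 18 min after DOI.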

Converted amounts (≈) assume the structure as drawn.

Metabotropic glutamate receptor 2, sequence (Q14416 whole entry): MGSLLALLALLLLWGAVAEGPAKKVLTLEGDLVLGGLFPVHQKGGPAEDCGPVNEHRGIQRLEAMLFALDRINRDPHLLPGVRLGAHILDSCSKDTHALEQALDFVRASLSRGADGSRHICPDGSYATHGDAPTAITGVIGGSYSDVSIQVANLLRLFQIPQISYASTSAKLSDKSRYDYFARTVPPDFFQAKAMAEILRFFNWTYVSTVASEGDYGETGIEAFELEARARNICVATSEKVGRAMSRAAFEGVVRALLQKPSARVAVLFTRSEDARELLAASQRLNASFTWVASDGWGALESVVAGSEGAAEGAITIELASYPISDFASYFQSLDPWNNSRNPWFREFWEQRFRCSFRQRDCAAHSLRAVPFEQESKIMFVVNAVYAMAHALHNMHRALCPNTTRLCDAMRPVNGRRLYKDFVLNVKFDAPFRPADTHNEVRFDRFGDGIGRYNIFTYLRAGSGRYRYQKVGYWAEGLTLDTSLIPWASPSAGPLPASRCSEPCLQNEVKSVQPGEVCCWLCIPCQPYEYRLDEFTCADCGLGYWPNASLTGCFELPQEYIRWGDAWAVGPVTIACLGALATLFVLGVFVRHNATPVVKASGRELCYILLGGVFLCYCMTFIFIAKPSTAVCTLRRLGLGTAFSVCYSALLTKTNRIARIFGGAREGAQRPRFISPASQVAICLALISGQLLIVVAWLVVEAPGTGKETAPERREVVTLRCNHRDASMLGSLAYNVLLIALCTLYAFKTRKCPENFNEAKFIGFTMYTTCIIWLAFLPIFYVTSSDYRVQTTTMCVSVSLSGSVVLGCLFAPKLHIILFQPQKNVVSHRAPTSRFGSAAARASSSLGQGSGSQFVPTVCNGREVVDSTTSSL
Cytochrome P450 2D6, sequence (P10635 whole entry): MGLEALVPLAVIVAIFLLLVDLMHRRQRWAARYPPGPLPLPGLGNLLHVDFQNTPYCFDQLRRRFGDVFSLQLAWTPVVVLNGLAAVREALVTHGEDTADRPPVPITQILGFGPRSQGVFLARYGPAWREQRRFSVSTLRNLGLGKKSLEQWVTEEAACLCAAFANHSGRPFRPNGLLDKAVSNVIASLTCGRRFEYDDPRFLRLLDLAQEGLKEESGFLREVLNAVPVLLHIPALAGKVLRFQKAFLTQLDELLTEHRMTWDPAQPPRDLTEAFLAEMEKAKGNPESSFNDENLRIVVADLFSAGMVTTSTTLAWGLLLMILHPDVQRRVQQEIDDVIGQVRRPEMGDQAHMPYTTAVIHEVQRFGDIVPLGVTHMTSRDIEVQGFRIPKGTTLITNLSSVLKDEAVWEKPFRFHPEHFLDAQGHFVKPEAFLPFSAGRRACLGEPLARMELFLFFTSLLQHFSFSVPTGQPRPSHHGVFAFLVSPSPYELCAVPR
Cytochrome P450 3A4, sequence (P08684 whole entry): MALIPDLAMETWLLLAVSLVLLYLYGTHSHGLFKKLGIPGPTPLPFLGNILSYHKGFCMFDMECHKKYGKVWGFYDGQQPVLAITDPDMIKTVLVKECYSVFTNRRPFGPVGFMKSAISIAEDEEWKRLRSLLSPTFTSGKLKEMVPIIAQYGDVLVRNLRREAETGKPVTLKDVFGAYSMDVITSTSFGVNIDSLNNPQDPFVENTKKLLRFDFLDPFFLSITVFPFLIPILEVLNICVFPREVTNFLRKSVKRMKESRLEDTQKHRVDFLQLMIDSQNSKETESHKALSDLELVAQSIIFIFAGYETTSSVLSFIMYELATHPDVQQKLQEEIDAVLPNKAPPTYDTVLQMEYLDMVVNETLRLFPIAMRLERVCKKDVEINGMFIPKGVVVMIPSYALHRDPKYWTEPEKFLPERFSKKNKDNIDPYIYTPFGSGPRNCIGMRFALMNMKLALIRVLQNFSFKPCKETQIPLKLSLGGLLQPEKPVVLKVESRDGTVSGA
Cytochrome P450 2C9, sequence (P11712 whole entry): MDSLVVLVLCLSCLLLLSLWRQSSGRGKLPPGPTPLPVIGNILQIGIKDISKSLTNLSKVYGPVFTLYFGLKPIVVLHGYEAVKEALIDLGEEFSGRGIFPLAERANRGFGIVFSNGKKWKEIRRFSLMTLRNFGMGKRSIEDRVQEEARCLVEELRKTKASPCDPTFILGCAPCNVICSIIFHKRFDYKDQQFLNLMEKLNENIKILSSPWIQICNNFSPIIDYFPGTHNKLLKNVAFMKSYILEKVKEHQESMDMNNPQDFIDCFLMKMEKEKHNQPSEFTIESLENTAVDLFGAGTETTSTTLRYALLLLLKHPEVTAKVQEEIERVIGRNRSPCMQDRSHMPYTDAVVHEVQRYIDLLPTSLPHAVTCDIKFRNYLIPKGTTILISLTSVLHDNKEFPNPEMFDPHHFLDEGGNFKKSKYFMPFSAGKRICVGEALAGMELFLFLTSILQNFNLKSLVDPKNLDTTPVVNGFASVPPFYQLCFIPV

As a reminder, the logD is the decadic logarithm of the distribution of all forms, ionised or not, between an organic phase and buffer at a given pH. Read a high logD as a more lipophilic compound. As a reminder, the IC50 is the concentration that inhibits the measured activity by half. As a reminder, the EC50 is the concentration needed to bring the measured effect to its halfway point. Usually ED50 stands for the dose at which the effect has come halfway, by size or by number of responders. `Fc1cc(Cl)ccc1-c1ccc(Cn2nnc3ccccc32)cn1`: the Activity came to 50% in the data set filed under Homo sapiens and 77% in data set [4]. The pH-dependent lipophilicity (logD) in data set [1] came out at 5.48. The concentration in data set [2] was determined as 2 µM; in data set [3], 1.4 µM. The IC50 was above 10 µM against Cytochrome P450 2D6, above 10 µM on Cytochrome P450 3A4, above 10 µM against Cytochrome P450 1A2 and 6.6 µM on Cytochrome P450 2C9. Also, the MEC in data set [5] is 7.7 µM. Moreover, in [6], the half-maximal effective concentration (EC50) was determined as 0.05 µM. Also, the Intrinsic clearance in data set [7] was 3.4 mL/min/g; in data set [11] it was 0.01 mL/min/g; in data set [13], 0.8 mL/min/g. The fraction unbound was 0.006 in data set [8] and 0.008 in data set [10]. Moreover, the solubility kinetic in [9] stood at 3 µg/mL (≈ 8.86 µM). For the same compound, the “Cp(f)” value in data set [12] worked out at 0.015 µM. Moreover, the ED50 in the data set on Mus musculus [14] was above 100 mg/kg.
For the compound `Fc1cc(Cl)ccc1-c1ccc(Cn2nnc3c(Br)cccc32)cn1`, the concentration in data set [2] amounted to 20 µM; in [3], 7.1 µM. Also, the 50% effective concentration (EC50) in data set [6] is 0.006 µM. Also, the Intrinsic clearance came to 3.8 mL/min/g in [7], 0.1 mL/min/g in data set [11] and 0.4 mL/min/g in data set [13]. For the same compound, the “Cp(f)” value in [12] stood at 0.081 µM. For the same compound, the ED50 with Mus musculus [14] was 47 mg/kg.
Take `CC(C)Cn1nnc2c(Br)cccc21`: the EC50 in data set [6] stood at 0.14 µM. The figures for the Intrinsic clearance in [7], in data set [11] and in [13] were 3.5 mL/min/g, 4.2 mL/min/g and 4 mL/min/g, respectively.
The like results for `Brc1cccc2c1nnn2Cc1ccccc1` were, in that order, 0.08 µM, 2.3 mL/min/g, 4.7 mL/min/g and 2 mL/min/g.
The like results for `Fc1ccc(-c2ccc(Cn3nnc4ccccc43)cc2)c(F)c1` were, in that order, 0.071 µM, 2.3 mL/min/g, 0.9 mL/min/g and 6.4 mL/min/g.
The like results for `Brc1cc(Br)c2nnn(CC3CC3)c2c1` were, in that order, 0.05 µM, 15.3 mL/min/g, 0.6 mL/min/g and 2.3 mL/min/g.
With `Fc1cc(Cl)ccc1Cn1nnc2c(Br)cccc21`, the EC50 in data set [6] worked out at 0.023 µM. Also, the Intrinsic clearance in data set [7] came out at 1.3 mL/min/g; in data set [11], 0.5 mL/min/g; in [13], 3.8 mL/min/g.
In the same order, the values of `c1ccc(Cn2nnc3ccccc32)cc1` are 3 µM, 1 mL/min/g, 7.9 mL/min/g and 1.2 mL/min/g.
The like results for `COc1cccc2c1nnn2CC1CC1` were, in that order, 0.4 µM, 8.3 mL/min/g, 1.8 mL/min/g and 0.8 mL/min/g.
In the same order, the values of `Clc1ccc(-c2ccc(Cn3nnc4ccccc43)cc2)c(Cl)c1` are 0.079 µM, 1.3 mL/min/g, 0.6 mL/min/g and 1.4 mL/min/g.
The compound `FC(F)(F)c1cccc2c1nnn2CC1CC1` displayed a log distribution coefficient (logD) in [1] of 3.08. The concentration in [2] came to 12.1 µM; in data set [3], 13.1 µM. The IC50 against Cytochrome P450 2D6, at Cytochrome P450 3A4, at Cytochrome P450 1A2 and against Cytochrome P450 2C9 was above 10 µM each time. Moreover, the ED50 with Mus musculus [15] is 29.7 mg/kg; in the data set with Mus musculus [14], 57.6 mg/kg. In data set [5], the MEC turned out to be 7 µM. For the same compound, the EC50 in data set [6] is 0.148 µM. For the same compound, the Intrinsic clearance in data set [7] was determined as 1.4 mL/min/g; in [11], 0.3 mL/min/g; in [13], 0.3 mL/min/g. The fraction unbound is 0.1 in data set [8] and 0.145 in data set [10]. Also, the solubility kinetic in data set [9] turned out to be 409 µg/mL (≈ 1700 µM). Moreover, in [12], the “Cp(f)” value turned out to be 1.75 µM.
In the case of `Fc1ccc(Cn2nnc3c(Br)cccc32)c(Cl)c1`, in data set [6], the EC50 stood at 0.19 µM. Moreover, the Intrinsic clearance in [7] was 3 mL/min/g; in data set [11], 1.8 mL/min/g; in data set [13] it was 3.5 mL/min/g.
In the same order, the values of `Fc1ccccc1Cn1nnc2c(Br)cccc21` are 0.064 µM, 1.7 mL/min/g, 0.2 mL/min/g and 1.8 mL/min/g.
Take `Brc1cccc2c1nnn2CC1CCCCC1`: in [6], the EC50 was found to be 0.01 µM. The Intrinsic clearance in data set [7] was found to be 15.3 mL/min/g; in data set [11], 11.9 mL/min/g; in [13] it was 16.2 mL/min/g.
